Data on ten compounds can be found in ChEMBL document CHEMBL1806443, “Novel imidazo[4,5-b]pyridine and triaza-benzo[c]fluorene derivatives: synthesis, antiproliferative activity and DNA binding studies” (Eur J Med Chem, 2011).

Usually pIC50 stands for the IC50 on a negative log10 scale, so that one unit is a factor of ten. The low end stands for a large IC50, the high end for a small IC50.

pIC50: −log10 of the molar value. Active and inactive are the calls of the source. The rule behind the calls is not given here.

Series [1] concerns WI-38. Description: Antiproliferative activity against human WI38 cells after 72 hrs by MTT assay. The series is classed as cell-based. The following applies: Homo sapiens, WI-38, 72 h. Put shortly: (§1)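 Monolayer cells in DMEM with 10% FBS, 2 mM L-glutamine, penicillin and streptomycin at 37 °C, 5% CO2. Seeded at 3000-6000 cells/well by doubling time on day 0. Five 10-fold dilutions (0.01–100 µM) were added and incubated 72 h. MTT read-out, converted to percentage growth. IC50 by linear regression between bracketing concentrations. Quadruplicate points, three independent experiments, ANOVA/Tukey p<0.05.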

Series [2] deals with MIA PaCa-2. Description: Antiproliferative activity against human MIAPaCa2 cells after 72 hrs by MTT assay. The series is classed as functional, cell-based. The settings on record: Homo sapiens, MIA PaCa-2, 72 h. Put shortly: as §1
For orientation: Tetrazolium assays rely on reduction of a dye to a coloured formazan, in cell work by metabolically active cells.

Series [3] has as its system SW-620. The experiment in a line: Antiproliferative activity against human SW620 cells after 72 hrs by MTT assay. Format: functional, cell-based. The settings on record: Homo sapiens, SW-620, 72 h. Put shortly: as §1
Series [4] relates to HEp-2. Description: Antiproliferative activity against human Hep2 cells after 72 hrs by MTT assay. Format: functional, cell-based. The following applies: Homo sapiens, HEp-2, 72 h. Put shortly:
as §1

Series [5] concerns SK-BR-3. Description: Antiproliferative activity against human SKBR3 cells after 72 hrs by MTT assay. The settings on record: Homo sapiens, SK-BR-3, 72 h. Format: functional, cell-based. Put shortly: as §1
For series [6], the system named is MCF7. The experiment in a line: Antiproliferative activity against human MCF7 cells after 72 hrs by MTT assay. The series is classed as functional, cell-based. The settings on record: Homo sapiens, MCF7, 72 h. The procedure, abridged: as §1
For series [7], the system named is HeLa. The experiment in a line: Antiproliferative activity against human HeLa cells after 72 hrs by MTT assay. The settings on record: Homo sapiens, HeLa, 72 h. Format: functional, cell-based. The procedure, abridged:
as §1

The test system of series [8] is WI-38. Description: Cytostatic activity against human WI38 cells at 1 to 10 uM after 72 hrs by MTT assay. Format: ADME, cell-based. The following applies: wi-38, 72 h. Put shortly: (§2)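 Monolayers in DMEM with 10% FBS, 2 mM L-glutamine, penicillin and streptomycin (37 °C, 5% CO2) were seeded at 3000–6000 cells/well on day 0. Five 10-fold dilutions (0.01–100 µM) were added, followed by 72-h incubation and MTT read-out. Absorbances were converted to percentage growth by the NIH formulae. Each point was run in quadruplicate in three experiments; ANOVA with Tukey test.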

In series [9] the test system is SW-620. The experiment in a line: Cytostatic activity against human SW620 cells at 1 to 10 uM after 72 hrs by MTT assay. Format: functional, cell-based. Put shortly:
as §2

Series [10] deals with MIA PaCa-2. The experiment in a line: Cytostatic activity against human MIAPaCa2 cells at 1 to 10 uM after 72 hrs by MTT assay. The series is classed as functional, cell-based. Put shortly: as §2
Series [11] relates to SK-BR-3. The experiment in a line: Cytostatic activity against human SKBR3 cells at 1 to 10 uM after 72 hrs by MTT assay. The series is classed as functional, cell-based. Put shortly:
as §2

In series [12] the test system is HEp-2. The experiment in a line: Cytostatic activity against human Hep2 cells at 1 to 10 uM after 72 hrs by MTT assay. Format: functional, cell-based. Put shortly: as §2
In series [13] the test system is MCF7. The experiment in a line: Cytostatic activity against human MCF7 cells at 1 to 10 uM after 72 hrs by MTT assay. Format: functional, cell-based. The procedure, abridged: as §2
Series [14] relates to HeLa. The experiment in a line: Cytostatic activity against human HeLa cells at 1 to 10 uM after 72 hrs by MTT assay. Format: functional, cell-based. The procedure, abridged:
as §2

Series [15] relates to WI-38. The experiment in a line: Antiproliferative activity against human WI38 cells at 0.1 to 10 uM after 72 hrs by MTT assay. The series is classed as cell-based. The settings on record: wi-38, 72 h. The procedure, abridged:
as §1

Series [16] concerns MIA PaCa-2. Description: Antiproliferative activity against human MIAPaCa2 cells at 0.1 to 10 uM after 72 hrs by MTT assay. Format: functional, cell-based. Put shortly:
as §1

Series [17] deals with SK-BR-3. The experiment in a line: Antiproliferative activity against human SKBR3 cells at 0.1 to 10 uM after 72 hrs by MTT assay. Format: functional, cell-based. The procedure, abridged: as §1
Series [18] has as its system SW-620. Description: Antiproliferative activity against human SW620 cells at 0.1 to 10 uM after 72 hrs by MTT assay. The series is classed as functional, cell-based. Put shortly:
as §1

The test system of series [19] is HEp-2. The experiment in a line: Antiproliferative activity against human Hep2 cells at 0.1 to 10 uM after 72 hrs by MTT assay. The series is classed as functional, cell-based. The procedure, abridged:
as §1

Series [20] relates to MCF7. The experiment in a line: Antiproliferative activity against human MCF7 cells at 0.1 to 10 uM after 72 hrs by MTT assay. Format: functional, cell-based. The procedure, abridged: as §1
The subject of series [21] is HeLa. Description: Antiproliferative activity against human HeLa cells at 0.1 to 10 uM after 72 hrs by MTT assay. Format: functional, cell-based. The procedure, abridged: as §1

With `N#Cc1ccc(/C=C/c2nc3ncc(Br)cc3[nH]2)cc1`, the pIC50 is 5.17 in series [1]; 5.09 in [2]; 5.15 in series [3]; 5.24 in [4]; 5.37 in series [5]; 5.11 in [6]. This compound also had a pIC50 in series [7] of 5.54. Also, the Activity entry in [8] is listed as “Toxic”. Moreover, the outcome in [9], in series [10], in series [11], in series [12], in series [13] and in series [14] was Active.
Turning to `c1ccc2c(c1)ccc1nc3ncccc3n12` [7,8,11b-triazabenzo[c]fluorene], the pIC50 in [1] is 4.32; in series [2], 4.09; in series [3], 4.11; in [4], 4.28; in series [5] it was 4.08; in series [6] it was 4.12. This compound gave a pIC50 in [7] of 4.84.
Turning to `Clc1cccnc1/C=C/c1nc2ncccc2[nH]1`, the negative logarithm of the IC50 (pIC50) in series [1] was less than 4.00; in series [2] it was less than 4.00; in [3] it was less than 4.00; in series [4], less than 4.00; in series [5], 4.27; in [6], less than 4.00. The negative-log IC50 (pIC50) in [7] was less than 4.00.
On to `O=c1[nH]cc(F)c(=O)[nH]1` [FLUOROURACIL], for which the negative logarithm of the IC50 (pIC50) was 4.73 in series [1]; 4.94 in series [2]; 5.47 in series [3]; less than 4.00 in series [4]; 4.42 in [5]; 4.38 in series [6]. This compound also gave a negative logarithm of the IC50 (pIC50) in series [7] of 4.99.
`N#Cc1ccc2ccc3nc4ncccc4n3c2c1`: the pIC50 was 4.29 in series [1]; less than 4.00 in series [2]; less than 4.00 in series [3]; 4.33 in series [4]; 4.17 in [5]; less than 4.00 in series [6]. This compound had a pIC50 in series [7] of 4.40.
Take `C(=C\c1nc2ncccc2[nH]1)/c1ccccc1`: the pIC50 is 5.41 in [1]; 5.36 in series [2]; 5.33 in [3]; 5.41 in [4]; 5.69 in [5]; 5.12 in series [6]. The compound further had a pIC50 in series [7] of 5.65. Besides, in series [8], the Activity entry is on record as “Toxic”. Also, the result in series [9], in series [10], in series [11], in series [12], in series [13] and in [14] was Active.
For `O=[N+]([O-])c1ccc(Cl)c(/C=C/c2nc3ncccc3[nH]2)c1`, the pIC50 is 4.21 in series [1]; 4.41 in series [2]; 4.28 in series [3]; 4.31 in series [4]; 5.74 in [5]; 4.27 in series [6]. Moreover, the pIC50 in series [7] is 4.35.
For the compound `Brc1cnc2nc3ccc4ccc(C5=NCCN5)cc4n3c2c1.Cl`, the pIC50 in [1] was 5.43; in [2] it was 5.32; in series [3], 5.44; in series [4], 5.40; in series [5], 5.26; in series [6] it was 5.07. Also, in [7], the pIC50 was 5.96. Further, the Activity entry in series [15] and in series [8] was “Toxic” each time. Besides, the result in [16], in series [17], in [18], in series [19], in series [20] and in series [21] was Active. Also, the outcome in series [9], in series [10], in series [11], in series [12], in series [13] and in series [14] was Active.
On to `c1cnc2ccc3nc4ncccc4n3c2c1`, for which the negative logarithm of the IC50 (pIC50) in [1], in [2], in series [3], in [4], in [5] and in series [6] was less than 4.00 each time. The compound also showed a pIC50 in series [7] of less than 4.00.
Regarding `Nc1ccc2c(ccc3nc4ncc(Br)cc4n32)c1`, the negative-log IC50 (pIC50) in series [1] was 4.07; in series [2], 4.48; in series [3], 4.41; in [4], 4.85; in series [5] it was 5.11; in series [6], 4.21. Moreover, in series [7], the pIC50 was 4.51. In series [8], the Activity result is “Toxic”.
